CHRM5 PAM: positive allosteric modulators of human muscarinic M5 receptor. activation, % at 3 µM. CHO-K1 hM5, Fluo-8 calcium, ACh EC20 PAM; 0% = ACh EC20, 100% = ACh EC100. P08912. AID 624038. hit rate 0.3% among 360,000;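 active = activation above the run cutoff, the mean activation of all test compounds plus 3 SD, cut at about 18% in these data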
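system = human M5 receptor in CHO-K1 cells | reagent = EC20 acetylcholine as agonist stimulus | compound dosing = single-point, 3 µM nominal | incubation = Fluo-8 loading 80 min at 37 °C plus 30 min room temperature | detection = Fluo-8 calcium dye fluorescence, kinetic read | benchmarks = low control EC20 acetylcholine (0%), high control EC100 acetylcholine (100%)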
CHRM1 antagonist: antagonists of human M1 muscarinic receptor | CHO-K1 hM1, Fluo-8 calcium fluorescence, ACh EC80 antagonist | hit rate 1.3% among 360,000 | P11229 | inhibition, % at 3 µM | AID 588852;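 active = percent inhibition above its own plate's cutoff, namely the mean of that plate's compound wells plus 3 SD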;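 note: peak over basal fluorescence ratio during 140 s after agonist addition; 0% = ACh EC80 plus DMSO and 100% = DMSO alone without agonist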
Target sequence (P11229 whole entry, looked up): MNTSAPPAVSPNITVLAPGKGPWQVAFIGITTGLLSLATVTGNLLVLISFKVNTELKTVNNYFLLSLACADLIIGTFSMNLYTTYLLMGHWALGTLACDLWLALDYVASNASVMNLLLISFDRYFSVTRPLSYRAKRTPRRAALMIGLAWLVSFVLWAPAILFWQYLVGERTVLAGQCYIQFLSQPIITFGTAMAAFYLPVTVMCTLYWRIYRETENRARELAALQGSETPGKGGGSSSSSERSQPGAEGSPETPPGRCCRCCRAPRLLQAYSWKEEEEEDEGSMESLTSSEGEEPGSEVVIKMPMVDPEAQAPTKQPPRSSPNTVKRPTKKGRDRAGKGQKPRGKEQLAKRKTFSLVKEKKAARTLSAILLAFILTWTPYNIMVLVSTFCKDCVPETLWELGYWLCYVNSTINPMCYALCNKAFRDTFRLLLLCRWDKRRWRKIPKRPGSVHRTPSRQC
M1 ag: activates human CHRM1 receptor; hit rate 0.33% among 360,000; P11229; activation, % at 3 µM; CHO-K1 hM1, Fluo-8 calcium fluorescence, agonist mode; 0% DMSO, 100% acetylcholine EC100;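 active = activation above the run's mean compound activation plus 3 SD, cut at about 16% in these data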;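 note: peak over basal fluorescence ratio within a 140 s kinetic read after compound addition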
CHRM5 agonist: agonists of human muscarinic M5 receptor (CHRM5); CHO-K1 hM5 cells, Fluo-8 calcium fluorescence; 0% DMSO wells, 100% maximal acetylcholine response; activation, % at 3 µM; hit rate 0.19% among 360,000; AID 624037;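 active = activation above the run's mean over test compounds plus 3 SD, cut at about 23% in these data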;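 note: signal is peak over basal fluorescence ratio across the kinetic read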
CHRM1 PAM: potentiates human M1 receptor response to acetylcholine. CHO-K1 hM1, Fluo-8 calcium fluorescence, ACh EC20; 0% = ACh EC20, 100% = maximal ACh. activation, % at 3 µM. P11229. AID 588819. hit rate 0.088% among 360,000; in the data active = activation above about 19%, passing the limit was not always enough
M5 antag: blocks acetylcholine activation of human M5 receptor. P08912. CHO-hM5 cells, Fluo-8 calcium fluorescence, ACh EC80. inhibition, % at 3 µM. hit rate 0.59% among 360,000;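 active = inhibition above a per-plate cutoff, the mean of that plate's test compounds plus 3 SD, cut at about 27% in these data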;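 note: 0% = acetylcholine EC80 with DMSO and 100% = DMSO without agonist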
Numbers without * were called inactive; . = no result given. Only some compounds are listed: those with a hit (about 2% of all), similar ones and a draw of the others.

SMILES	CHRM5 PAM	CHRM1 antagonist	M1 ag	CHRM5 agonist	CHRM1 PAM	M5 antag
COc1ccccc1N1CCN(C(=O)c2cccc3c(=O)c(C)c(-c4ccccc4)oc23)CC1	-18.9	14.2	0.0	25.9*	-21.6	12.2
Cc1ccnc(NS(=O)(=O)c2ccc(NC(=O)c3cccc(Cl)c3)cc2)n1	-4.7	-6.9	-5.5	-0.1	4.0	15.9
CN(C)CCCN1c2ccc([N+](=O)[O-])cc2CCc2cc([N+](=O)[O-])ccc21	10.1	5.9	-5.2	1.9	-2.0	-1.8
CN(C)CCNC(=O)c1cccc(S(=O)(=O)Nc2ccc(F)cc2)c1	8.0	6.2	-9.7	-3.5	1.0	-0.1
COc1ccccc1NC(=O)CSc1nc2ccccc2c(=O)n1C	-11.5	5.2	-2.8	-0.9	-10.5	-0.1
COc1ccc(CCNC(=O)C(=O)c2c(C)[nH]c3ccccc23)cc1	-17.9	4.8	0.8	-8.6	-2.7	70.5*
O=C(CCl)Nc1ncc(S(=O)(=O)c2ccc([N+](=O)[O-])cc2)s1	0.7	-1.4	2.6	1.2	-0.1	9.0
Cc1ccc(OCC(=O)Nc2ccc(S(=O)(=O)N3CCCCC3)cc2)c([N+](=O)[O-])n1	-1.5	44.6*	-4.2	-2.0	-22.0	6.8
Cc1ccccc1C(=O)NNc1ncnc2c1cnn2C	-8.4	-0.1	-4.0	1.7	3.3	17.3
CN(C/C=C/c1ccccc1[N+](=O)[O-])Cc1ccccc1	-17.8	55.3*	-9.6	-21.7	-29.7	11.3
CN(Cc1ccc2ccccc2c1)C(=O)c1ccc(C(F)(F)F)cc1	-8.8	-12.3	-3.2	-4.6	10.0	27.3*
Cn1c(NCc2ccccc2F)nc2cc(-c3cccc(Cl)c3)sc2c1=O	3.9	-13.1	-1.5	0.2	7.3	-10.9
COc1cc(NC(=O)N2CCc3nc(NCc4cccc(Oc5ccccc5)c4)ncc3C2)cc(OC)c1OC	-9.7	26.7	-0.9	1.8	-18.9	12.4
CCOC(=O)C1=CCN(S(=O)(=O)c2ccccc2Cl)C1c1cccc(C)c1 (stereo not given)	-4.0	18.1	-11.4	-6.2	-11.6	-4.1
C[C@H]1CN([C@@H](C)CO)C(=O)CCCn2nncc2CO[C@@H]1CN(C)Cc1ccc(Cl)c(Cl)c1	-2.2	-11.6	-9.4	-1.0	5.2	1.3
COc1ccc(S(=O)(=O)NCC2CCCN(C(=O)CCC(F)(F)F)C2)cc1 (stereo not given)	38.6*	-10.9	0.2	13.9	12.5	10.7
COC(=O)c1c(C)[nH]c(C(=O)C(C)OC(=O)c2cc(C)oc2C)c1C (stereo not given)	-25.6	28.0*	-0.6	3.3	-16.5	14.7
O=C1NCC(Nc2ccc(Cl)cc2)C(=O)N1 (stereo not given)	7.1	-14.3	-3.7	0.1	6.4	-3.7
NC(=O)c1ccc(NC(=O)COC(=O)c2ccccc2SCC(=O)N2CCCC2)cc1	1.7	-32.8	5.3	0.2	26.9*	-4.4
CCN(CC)C(=O)C1=C(C)N(Cc2ccccc2)C(=O)C(CC(=O)NCCCCc2ccccc2)C1 (stereo not given)	-9.3	-5.5	13.1	-1.6	-1.5	3.7
CC(=O)Nc1ccc(CN2C(=O)C(C)(C)ON=C2c2ccc(NC(C)=O)cc2)cc1	-0.8	-6.9	-2.2	0.2	6.5	3.1
CSc1ccccc1OCc1cc(C(=O)N2CCSCC2)no1	-1.4	2.2	-3.4	-2.4	6.1	2.3
Nc1nc(SCC(=O)Nc2ccc(OC(F)(F)F)cc2)[nH]c(=O)c1NC(=O)c1ccc(Br)o1	-11.4	-12.7	0.2	-4.6	16.5	33.9*
CN(CC(=O)N1CCCc2c1c(=O)oc1ccc(O)cc21)Cc1ccccc1	1.2	24.4*	-6.9	-3.5	-25.7	4.5
O=C(C[C@H]1C/C=C\CC[C@H](Cc2ccc(F)cc2)C(=O)O[C@@H](c2ccccc2)CNC1=O)N[C@H](CO)Cc1ccccc1	1.0	9.2	36.0*	7.3	3.2	2.0
SMILES	CHRM5 PAM	CHRM1 antagonist	M1 ag	CHRM5 agonist	CHRM1 PAM	M5 antag
COc1ccccc1/C=C/CN1CCCC(CCC(=O)NCc2ccc(F)c(F)c2)C1 (stereo not given)	-6.8	1.7	-14.1	-8.9	-19.9	-3.0
CCN1/C(=C/c2ccc3cccc(C)c3[n+]2CC)Sc2ccccc21	-6.9	50.6*	13.6	6.1	-6.9	27.2*
O=C(c1cccc(OC2CCN(Cc3cc(F)cc(F)c3)CC2)c1)N1CCCC1	5.3	2.4	-5.4	-7.8	5.6	-11.1
O=C1Nc2ccccc2C(=O)N2[C@H](c3cccc(Br)c3)[C@@H]3C(=O)N(Cc4ccccc4)C(=O)[C@@H]3[C@H]12	4.7	-7.4	7.8	3.0	13.4	-0.2
CC(C)C[C@H]1CNC(=S)N1CC1CCN(CCCC2CCCC2)CC1	-17.8	75.4*	-11.2	-3.4	-31.1	16.8
CCCOc1ccc(F)cc1-c1cc(C(=O)NCc2cccc(Cl)c2)[nH]n1	-2.0	11.6	-3.7	-3.2	-7.3	18.4
O=Cc1ccc(F)c([B-](F)(F)F)c1	3.5	-6.6	-1.5	0.8	7.8	-9.9
CCOC(=O)c1c(N)sn(-c2ccccc2C)c1=S	0.7	33.7*	-3.6	-0.8	-9.4	1.5
CCNC(=O)C1(C)CCCN(Cc2cccc3c2OCCO3)C1 (stereo not given)	2.4	-9.8	-8.1	0.9	3.3	-3.8
CC(=O)c1c(C)[nH]c(C(=O)CN2C(=O)NC(C)(c3ccc(C)cc3)C2=O)c1C (stereo not given)	-8.3	9.1	26.5*	46.4*	4.4	19.2
O=C(NCCc1ccc(Cl)cc1)c1cc(S(=O)(=O)N2CCCC2)ccc1F	-3.8	-0.8	-2.9	0.7	-4.8	7.9
O=C(CN1CCCC1)NN=C(c1ccccc1)c1ccccc1	7.5	63.6*	-5.8	-10.0	-22.3	-3.0
CC(=O)OCC(=O)C1(O)CCC2C3CCC4CC(O)CCC4(C)C3C(=O)CC21C (stereo not given)	-5.3	-2.0	-3.5	3.0	0.6	8.0
CC(=O)N1N=C(c2ccc(Cl)cc2)OC1c1ccc(C(C)C)cc1 (stereo not given)	33.1*	-9.2	-2.4	5.6	5.2	-8.1
COC(=O)[C@H](Cc1ccccc1)NC(=O)NCCc1ccc(F)cc1	-25.5	-5.3	-2.9	-6.1	2.0	30.0*
COc1ccc(OCC(=O)NCCNC(=O)c2cccnc2)cc1	-8.2	3.6	-2.7	-1.4	2.8	47.5*

Screening data as filed in PubChem.
